Measured values: ChEMBL document CHEMBL2086260, “Cytotoxic prenylated acetophenone dimers from Acronychia pedunculata” (J Nat Prod, 2012)

Legend:
DU-145 = assay: Cytotoxicity against human DU145 cells after 48 hrs by […]; type: functional, cell-based; conditions: for IC50: DU-145, 48 h
How it was run: (§1)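 Cells from ATCC, grown in RPMI 1640 with 10% heat-inactivated FBS and 1% penicillin/streptomycin. Seeded at 5000 cells/well and incubated overnight, then exposed to graded compound concentrations or DMSO vehicle for 48 h. Viability was read by MTS reagent absorbance at 490 nm and normalized to vehicle. Each experiment was run in triplicate or quadruplicate; values are means ± SD.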

A2058 = assay: Cytotoxicity against human A2058 cells after 48 hrs by […]; type: functional, cell-based; conditions: for IC50: A2058, 48 h; how it was run: as §1
NHDF = assay: Cytotoxicity against human NHDF cells after 48 hrs by […]; type: cell-based; conditions: for IC50: Homo sapiens, NHDF; for inhibition (INH): human, nhdf
How it was run: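 Normal human dermal fibroblasts were grown in DMEM with 10% FBS. Seeded at 5000 cells/well and incubated overnight, then exposed to compounds or DMSO vehicle for 48 h. Viability was read by MTS absorbance at 490 nm and normalized to vehicle. Each experiment was run in triplicate or quadruplicate.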

COc1c(CC=C(C)C)c(O)c([C@H](CC(C)C)c2c(O)c(CC=C(C)C)c(O)c(C(C)=O)c2O)c(O)c1C(C)=O [ACROVESTONE]
inhibition (DU-145): Dose-dependent effect
IC50 (DU-145): 0.93 µM
inhibition (A2058): Dose-dependent effect
IC50 (A2058): 0.38 µM
IC50 (NHDF): > 5 µM
inhibition (INH) (NHDF): Dose-dependent effect

C=C(C)C(O)Cc1c(O)c(C(C)=O)c(O)c(C(CC(C)C)c2c(O)c(CC=C(C)C)c(OC)c(C(C)=O)c2O)c1O (stereo not given) [ACROVESTENOL]
inhibition (DU-145): Dose-dependent effect
IC50 (DU-145): 2.7 µM
inhibition (A2058): Dose-dependent effect
IC50 (A2058): 2.8 µM
IC50 (NHDF): > 5 µM
inhibition (INH) (NHDF): Dose-dependent effect

COc1c(CC=C(C)C)c(O)c(C(CC(C)C)c2c(O)c(C(C)=O)c(O)c3c2OC(C(C)(C)O)C3)c(O)c1C(C)=O (stereo not given) [ACROFOLIONE A]
inhibition (DU-145): Dose-dependent effect
IC50 (DU-145): > 5 µM
inhibition (A2058): Dose-dependent effect
IC50 (A2058): 4.2 µM
IC50 (NHDF): > 5 µM
inhibition (INH) (NHDF): Dose-dependent effect

CNC(=O)c1cc(Oc2ccc(NC(=O)Nc3ccc(Cl)c(C(F)(F)F)c3)cc2)ccn1 [SORAFENIB]
IC50 (DU-145): 5.1 µM
IC50 (A2058): 3.8 µM
